According to ChEMBL document CHEMBL1157589, “Antifungal 3,5-disubstituted furanones: From 5-acyloxymethyl to 5-alkylidene derivatives” (Bioorg Med Chem, 2010):
Calls of active or inactive are those of the source.

Key:
[1] = test system: CCRF-CEM; assay: Induction of apoptosis in human CCRF-CEM cells assessed as loss of cellular plasma membrane integrity at 2.5 umol/L after 72 hrs by annexin-V FITC staining-based flow cytometry; assay type: functional, cell-based
Summary of the method: (§1)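 CCRF-CEM cells grown with compound at 2.5 µmol/L alongside untreated controls. Apoptotic and necrotic populations detected by flow cytometry using an Annexin V-FITC apoptosis kit, following the manufacturer's protocol.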

[2] = test system: Trichosporon beigelii; assay: Antifungal activity against Trichosporon beigelii 1188 after 48 hrs by microdilution method; assay type: functional; conditions: Trichosporon beigelii, 1188, 48 h
Summary of the method: (§2)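 Yeasts held on Sabouraud dextrose agar. MIC by NCCLS M27-A broth microdilution in RPMI 1640 with L-glutamine, buffered with 0.165 M MOPS to pH 7.0. Compounds in DMSO (≤2% final), twofold dilutions 500–0.48. Final inoculum 5 × 10³ ± 0.2 cfu mL⁻¹. Incubated at 35 °C; absorbance at 540 nm read at 24 and 48 h. MIC is 80% growth inhibition versus control; run twice in duplicate.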

[3] = test system: Lichtheimia corymbifera; assay: Antifungal activity against Absidia corymbifera 272 after 24 hrs by microdilution method; assay type: functional; conditions: Lichtheimia corymbifera, 272, 24 h
Summary of the method: (§3)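 Filamentous strains held on Sabouraud dextrose agar. NCCLS M27-A broth microdilution in RPMI 1640 with L-glutamine and 0.165 M MOPS, pH 7.0. DMSO diluent ≤2% final; twofold dilutions 500–0.48. Inoculum 5 × 10³ ± 0.2 cfu mL⁻¹ final.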

[4] = test system: CCRF-CEM; assay: Induction of apoptosis in human CCRF-CEM cells assessed as necrotic cells at 2.5 umol/L after 72 hrs by annexin-V FITC staining-based flow cytometry; assay type: functional; summary of the method: as §1
[5] = test system: Clavispora lusitaniae; assay: Antifungal activity against Candida lusitaniae 2446/I after 48 hrs by microdilution method; assay type: functional; summary of the method: as §2
[6] = test system: L1210; assay: Cytostatic activity against mouse L1210 cells after 72 hrs by XTT assay; assay type: functional, cell-based
Summary of the method: (§4)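 Leukemia cells (L1210 ATCC CCL 219, CCRF-CEM ATCC CCL 119, HL-60 ATCC CCL 240) grown in 24-well plates in RPMI 1640 with fetal calf serum. Growth assessed 72 h after drug addition. Viability measured by XTT spectrophotometric assay; potency given as IC50.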

[7] = test system: Nakaseomyces glabratus; assay: Antifungal activity against Candida glabrata 20/I after 24 hrs by microdilution method; assay type: functional; summary of the method: as §2
[8] = test system: Candida tropicalis; assay: Antifungal activity against Candida tropicalis 156 after 24 hrs by microdilution method; assay type: functional; conditions: Candida tropicalis, 156, 24 h; summary of the method: as §2
[9] = test system: Trichophyton mentagrophytes; assay: Antifungal activity against Trichophyton mentagrophytes 445 after 72 hrs by microdilution method; assay type: functional; conditions: Trichophyton mentagrophytes, 445, 72 h
Summary of the method: (§5)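 Dermatophyte held on Sabouraud dextrose agar. M27-A microdilution in MOPS-buffered (0.165 M, pH 7.0) RPMI 1640 with L-glutamine. DMSO ≤2% final; twofold dilutions 500–0.48. Inoculum 5 × 10³ ± 0.2 cfu mL⁻¹ final. Incubated at 35 °C; MIC read visually at 72 and 120 h as 80% inhibition of control growth; determined twice in duplicate.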

[10] = test system: Trichosporon beigelii; assay: Antifungal activity against Trichosporon beigelii 1188 after 24 hrs by microdilution method; assay type: functional; conditions: Trichosporon beigelii, 1188, 24 h; summary of the method: as §2
[11] = test system: Candida parapsilosis; assay: Antifungal activity against Candida parapsilosis ATCC 22019 after 24 hrs by microdilution method; assay type: functional; conditions: Lodderomyces parapsilosis, ATCC 22019, 24 h; summary of the method: as §2
[12] = test system: Candida albicans; assay: Antifungal activity against Candida albicans ATCC 44859 after 24 hrs by microdilution method; assay type: functional; conditions: ATCC 44859, 24 h; summary of the method: as §2
[13] = test system: Pichia kudriavzevii; assay: Antifungal activity against Candida krusei E28 after 24 hrs by microdilution method; assay type: functional; conditions: E28, 24 h; summary of the method: as §2
[14] = test system: Candida albicans; assay: Antifungal activity against Candida albicans ATCC 90028 after 48 hrs by microdilution method; assay type: functional; conditions: ATCC 90028, 48 h; summary of the method: as §2
[15] = test system: HeLa S3; assay: Cytostatic activity against human HeLaS3 cells after 48 hrs by XTT assay
[16] = test system: CCRF-CEM; assay: Cell cycle arrest in human CCRF-CEM cells assessed as increase in accumulation at S phase at 2.5 umol/L after 72 hrs by FACS analysis; assay type: functional, cell-based
Summary of the method: (§6)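 CCRF-CEM cells cultured with compound at 2.5 µmol/L. At the 72 h growth endpoint, cells ethanol-fixed and stained with propidium iodide in RNase A-containing buffer. Cell-cycle distribution analysed by flow cytometry against untreated control cells.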

[17] = test system: Candida albicans; assay: Antifungal activity against Candida albicans ATCC 90028 after 24 hrs by microdilution method; assay type: functional; conditions: ATCC 90028, 24 h; summary of the method: as §2
[18] = test system: HL-60; assay: Cytostatic activity against human HL60 cells after 72 hrs by XTT assay; assay type: functional, cell-based; summary of the method: as §4
[19] = test system: Clavispora lusitaniae; assay: Antifungal activity against Candida lusitaniae 2446/I after 24 hrs by microdilution method; assay type: functional; summary of the method: as §2
[20] = test system: Trichophyton mentagrophytes; assay: Antifungal activity against Trichophyton mentagrophytes 445 after 120 hrs by microdilution method; assay type: functional; conditions: Trichophyton mentagrophytes, 445, 120 h; summary of the method: as §5
[21] = test system: CCRF-CEM; assay: Cell cycle arrest in human CCRF-CEM cells assessed as increase in accumulation at G1 phase at 2.5 umol/L after 72 hrs by FACS analysis; assay type: functional, cell-based; summary of the method: as §6
[22] = test system: Candida parapsilosis; assay: Antifungal activity against Candida parapsilosis ATCC 22019 after 48 hrs by microdilution method; assay type: functional; conditions: Lodderomyces parapsilosis, ATCC 22019, 48 h; summary of the method: as §2
[23] = test system: Nakaseomyces glabratus; assay: Antifungal activity against Candida glabrata 20/I after 48 hrs by microdilution method; assay type: functional; summary of the method: as §2
[24] = test system: Aspergillus fumigatus; assay: Antifungal activity against Aspergillus fumigatus 231 after 24 hrs by microdilution method; assay type: functional; conditions: Aspergillus fumigatus, 231, 24 h; summary of the method: as §3
[25] = test system: Candida tropicalis; assay: Antifungal activity against Candida tropicalis 156 after 48 hrs by microdilution method; assay type: functional; conditions: Candida tropicalis, 156, 48 h; summary of the method: as §2
[26] = test system: Aspergillus fumigatus; assay: Antifungal activity against Aspergillus fumigatus 231 after 48 hrs by microdilution method; assay type: functional; conditions: Aspergillus fumigatus, 231, 48 h; summary of the method: as §3
[27] = test system: Candida albicans; assay: Antifungal activity against Candida albicans ATCC 44859 after 48 hrs by microdilution method; assay type: functional; conditions: ATCC 44859, 48 h; summary of the method: as §2
[28] = test system: CCRF-CEM; assay: Cytostatic activity against human CCRF-CEM cells after 72 hrs by XTT assay; assay type: functional, cell-based; summary of the method: as §4
[29] = test system: CCRF-CEM; assay: Cell cycle arrest in human CCRF-CEM cells assessed as decrease in accumulation at G2/M phase at 2.5 umol/L after 72 hrs by FACS analysis; assay type: functional, cell-based; summary of the method: as §6
[30] = test system: Pichia kudriavzevii; assay: Antifungal activity against Candida krusei ATCC 6258 after 24 hrs by microdilution method; assay type: functional; conditions: ATCC 6258, 24 h; summary of the method: as §2
[31] = test system: Pichia kudriavzevii; assay: Antifungal activity against Candida krusei E28 after 48 hrs by microdilution method; assay type: functional; conditions: E28, 48 h; summary of the method: as §2
[32] = test system: CCRF-CEM; assay: Induction of apoptosis in human CCRF-CEM cells assessed as loss of cellular […] membrane integrity at 2.5 umol/L after 72 hrs by annexin-V FITC staining-based flow cytometry; assay type: functional, cell-based; summary of the method: as §1
[33] = test system: Pichia kudriavzevii; assay: Antifungal activity against Candida krusei ATCC 6258 after 48 hrs by microdilution method; assay type: functional; conditions: ATCC 6258, 48 h; summary of the method: as §2
[34] = test system: Lichtheimia corymbifera; assay: Antifungal activity against Absidia corymbifera 272 after 48 hrs by microdilution method; assay type: functional; conditions: Lichtheimia corymbifera, 272, 48 h; summary of the method: as §3
[35] = test system: HeLa S3; assay: Cytostatic activity against human HeLaS3 cells after 72 hrs by XTT assay; assay type: functional, cell-based
[36] = Homo sapiens, HL-60, 72 h, read-out: IC50
[37] = Homo sapiens, CCRF-CEM, 72 h, read-out: IC50

C=C1C=C(c2ccc(Br)cc2)C(=O)O1
21 µM: IC50 ([6]; Mus musculus, L1210, 72 h, read-out: IC50)
2.52 µM: IC50 [28, 37]
7.81 µM: MIC80 [8] | MIC80 [11] | MIC80 [13] | MIC80 [14] | MIC80 [19] | MIC80 [26] | MIC80 [30] | MIC80 [31] | MIC80 [33]
125 µM: MIC80 [34]
2.09 µM: IC50 ([15]; Homo sapiens, HeLa S3, 48 h, read-out: IC50)
3.9 µM: MIC80 [10] | MIC80 [17] | MIC80 [20]
15.6 µM: MIC80 [2] | MIC80 [5] | MIC80 [22] | MIC80 [25]
active: Activity [1] | Activity [16] | Activity [21] | Activity [29] | Activity [32]
18 µM: IC50 [18, 36]
0.49 µM: MIC80 [12]
> 80%: Activity [4]
1.95 µM: MIC80 [7] | MIC80 [9] | MIC80 [23] | MIC80 [24] | MIC80 [27]
31.2 µM: MIC80 [3]

COCC1C=C(c2ccc(Br)cc2)C(=O)O1 (centres undefined)
125 µM: MIC80 [2] | MIC80 [3] | MIC80 [5] | MIC80 [7] | MIC80 [11] | MIC80 [23]
Not Active: IC50 [35]
31.2 µM: MIC80 [9] | MIC80 [14] | MIC80 [17] | MIC80 [20] | MIC80 [24] | MIC80 [27]
16 µM: IC50 [18, 36]
500 µM: MIC80 [31]
2.21 µM: IC50 [28, 37]
62.5 µM: MIC80 [8] | MIC80 [10] | MIC80 [19] | MIC80 [25] | MIC80 [26]
250 µM: MIC80 [13] | MIC80 [22] | MIC80 [30] | MIC80 [33] | MIC80 [34]
15.6 µM: MIC80 [12]

O=C1O/C(=C\CCO)C=C1c1ccc(Br)cc1
62.5 µM: MIC80 [3] | MIC80 [7] | MIC80 [12] | MIC80 [34]
125 µM: MIC80 [2] | MIC80 [8] | MIC80 [10] | MIC80 [11] | MIC80 [17] | MIC80 [19] | MIC80 [22] | MIC80 [24] | MIC80 [27] | MIC80 [30]
250 µM: MIC80 [5] | MIC80 [13] | MIC80 [14] | MIC80 [23] | MIC80 [25] | MIC80 [26] | MIC80 [31] | MIC80 [33]
Not Active: IC50 ([6]; l1210) | IC50 ([15]; hela s3) | IC50 ([18]; hl-60) | IC50 ([28]; ccrf-cem)
31.2 µM: MIC80 [9] | MIC80 [20]
